Measured values as given in ChEMBL document CHEMBL1151170, “Mycobacterium tuberculosis growth inhibition by constituents of Sapium haematospermum” (J Nat Prod, 2004).
≈ marks a conversion by molar mass, not a printed value.

How the values were obtained:
[1] = system: Vero; assay: Cytotoxicity against african green monkey Vero cells; format: cell-based; conditions: Chlorocebus sabaeus
How it was run: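 Vero cells (ATCC CCL-81) tested in the CellTiter 96 aqueous nonradioactive cell proliferation assay. Maximum (100%) cytotoxicity set by lysing cells with sodium dodecyl sulfate. IC50 defined as the reciprocal dilution giving 50% inhibition of the Vero cells.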

[2] = Selectivity index, ratio of IC50 for african green monkey Vero cells to MIC for Mycobacterium tuberculosis H37Rv; format: functional
How it was run: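 Calculated as Vero IC50 (CellTiter 96 aqueous assay, ATCC CCL-81 cells) divided by the H37Rv MIC (microplate Alamar Blue, ≥90% inhibition relative to untreated cultures).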

[3] = system: Mycobacterium tuberculosis; assay: Antitubercular activity against Mycobacterium tuberculosis H37Rv by microplate alamar blue assay; format: functional
How it was run: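 M. tuberculosis H37Rv (ATCC 27294) tested in the microplate Alamar Blue assay with fluorescence read-out. MIC taken as the lowest drug concentration giving ≥90% inhibition relative to untreated cultures.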

SMILES	IC50 [1]	Ratio [2]	MIC [3]
C=C(C)[C@@H]1CC[C@]2(C)CC[C@]3(C)[C@H](CC[C@@H]4[C@@]5(C)CC[C@@H](O)C(C)(C)[C@@H]5CC[C@]43C)[C@@H]12	127 µg/mL (≈ 298 µM)	10.4	13.4 µg/mL (≈ 31.4 µM)
O=c1c(O[C@@H]2O[C@H](CO)[C@@H](O)[C@H](O)[C@H]2O)c(-c2ccc(O)c(O)c2)oc2cc(O)cc(O)c12 [ISOQUERCETIN]			94 µg/mL (≈ 202 µM)
C=C[C@@]1(C)C=C2CC[C@@H]3[C@@](C)(CCC(=O)[C@@]3(C)CO)[C@H]2C[C@H]1O [LECHERONOL B]			128 µg/mL (≈ 402 µM)
C[C@@H]1CC[C@]2(C(=O)O)CC[C@]3(C)C(=CC[C@@H]4[C@@]5(C)C[C@@H](O)[C@H](O)[C@@](C)(CO)[C@@H]5CC[C@]43C)[C@@H]2C1			> 128 µg/mL
C=C(C)[C@@H]1CC[C@]2(C)CC[C@]3(C)[C@H](CC[C@@H]4[C@@]5(C)CC[C@H](O)C(C)(C)[C@@H]5CC[C@]43C)[C@@H]12 [LUPEOL]			> 128 µg/mL
CC1(C)CC[C@]2(C)CC[C@]3(C)C(=CC[C@@H]4[C@@]5(C)CC[C@H](O)C(C)(C)[C@@H]5CC[C@]43C)[C@@H]2C1 [beta-AMYRIN]			64 µg/mL (≈ 150 µM)
CC1(C)CC[C@]2(C)CC[C@]3(C)C(=CC[C@@H]4[C@@]5(C)CC[C@@H](O)C(C)(C)[C@@H]5CC[C@]43C)[C@@H]2C1	127 µg/mL (≈ 298 µM)	10.4	12.2 µg/mL (≈ 28.6 µM)
CCCCCCCCCCCC(=O)O[C@H]1CC[C@]23C[C@]24CC[C@]2(C)[C@@H]([C@H](C)C/C=C/C(C)(C)O)CC[C@@]2(C)[C@@H]4CC[C@H]3C1(C)C			> 128 µg/mL
O=c1c(O[C@@H]2O[C@H](CO)[C@@H](O)[C@H](O)[C@H]2O)c(-c2ccc(O)cc2)oc2cc(O)cc(O)c12 [ASTRAGALIN]			> 128 µg/mL
C[C@H]1[C@H](C)CC[C@]2(C)CC[C@]3(C)C(=CC[C@@H]4[C@@]5(C)CC[C@@H](O)C(C)(C)[C@@H]5CC[C@]43C)[C@H]12			> 128 µg/mL
CO[C@H]1/C=C/O[C@@]2(C)Oc3c(C)c(O)c4c(O)c(c(/C=N/N5CCN(C)CC5)c(O)c4c3C2=O)NC(=O)/C(C)=C\C=C\[C@H](C)[C@H](O)[C@@H](C)[C@@H](O)[C@@H](C)[C@H](OC(C)=O)[C@@H]1C [RIFAMPIN]			0.06 µg/mL (≈ 0.0729 µM)
O=C(c1c(O)cc(O)cc1O)[C@H](O)[C@H](O)c1cc(O)c(O)c(O)c1			> 128 µg/mL
CC(C)CCC[C@@H](C)[C@H]1CC[C@@]2(C)[C@@H]3CC[C@H]4C(C)(C)[C@@H](O)CC[C@@]45C[C@@]35CC[C@]12C [CYCLOARTANOL]	102 µg/mL (≈ 239 µM)	12.8	8 µg/mL (≈ 18.7 µM)
C=C[C@@]1(C)C=C2CC[C@H]3C(C)(C)C(=O)C[C@@H](O)[C@@]3(C)[C@H]2C[C@H]1O [LECHERONOL A]	105 µg/mL (≈ 329 µM)	26.2	4 µg/mL (≈ 12.6 µM)
